{"source": "ChEMBL document CHEMBL1129612", "about": "“New low-density lipoprotein receptor upregulators acting via a novel mechanism” (J Med Chem, 1996)", "data": [{"system": "HepG2", "assay": "Compound was tested in vitro for up-regulation of low density lipoprotein (LDL) receptor in human hepatocytes (HepG2 cells) at a concentration 3 uM", "assay_type": "functional", "in_short": "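HepG2 cells (passage ≤10, DMEM with FCS, 5% CO2, 37 °C) plated at 10 000 cells/well and grown 3 days to 80% confluence. Compound at 3 µM added in DMEM with 1% BSA for 24 h. Cell-surface LDL receptors measured by fluorescence immunoassay: MAC-C7 antibody, then alkaline phosphatase-conjugated anti-mouse IgG, substrate ATTAPHOS. Cell number read by propidium iodide. Five replicates, mean % increase.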", "units": {"Activity": "%"}, "values": [{"smiles": "Cc1ccc(NC(=O)CCC2CCCCC2)cc1NC(=O)C1CCCCC1", "Activity": 0}, {"smiles": "Cc1ccc(NC(=O)CCC2CCCC2)cc1NC(=O)c1ccc(O)cc1", "Activity": 25}, {"smiles": "Cc1ccc(NC(=O)CCC2CCCCC2)cc1NCc1ccc(O)cc1", "Activity": -11}, {"smiles": "Cc1ccc(NC(=O)CCc2ccccc2)cc1NC(=O)c1ccc(O)cc1", "Activity": -20}, {"smiles": "Cc1ccc2[nH]c(-c3cc(NC(=O)CCC4CCCCC4)ccc3C)nc2c1", "Activity": 91}, {"smiles": "Cc1ccc(NC(=O)CCCC2CCCCC2)cc1NC(=O)c1ccc(O)cc1", "Activity": 32}, {"smiles": "Cc1ccc(NC(=O)CCC2CCCCC2)cc1NC(=O)c1ccncc1", "Activity": -5}, {"smiles": "Cc1ccc(NC(=O)CCC2CCCCC2)cc1NC(=O)c1ccccc1", "Activity": 50}, {"smiles": "Cc1ccc(NC(=O)CCC2CCCCC2)cc1NC(=O)c1cccnc1", "Activity": 83}, {"smiles": "Cc1ccc(NC(=O)CCC2CCCCC2)cc1NC(=O)c1cccc(O)c1", "Activity": 59}, {"smiles": "Cc1ccc(NC(=O)CCC2CCCCC2)cc1NC(=O)c1ccc(O)cc1", "Activity": 80}, {"smiles": "COc1ccc(NC(=O)CCC2CCCCC2)cc1NC(=O)c1ccc(OC(C)=O)cc1", "Activity": -13}, {"smiles": "CCCCCCCCC(=O)Nc1ccc(C)c(NC(=O)c2ccc(O)cc2)c1", "Activity": -10}, {"smiles": "Cc1ccc(NC(=O)CCC2CCCCC2)cc1/C=C(\\C#N)c1cccnc1", "Activity": 126}, {"smiles": "Cc1ccc(NC(=O)CCC2CCCCC2)cc1NC(=O)c1ccccc1O", "Activity": 0}, {"smiles": "Cc1ccc(NC(=O)CCC2CCCCC2)cc1/C=C(\\C#N)c1ccc(O)cc1", "Activity": 21}, {"smiles": "Cc1ccc(NC(=O)CCN2CCCCC2)cc1NC(=O)c1ccc(O)cc1", "Activity": -2}, {"smiles": "CC[C@H](C)C(=O)O[C@H]1C[C@@H](C)C=C2C=C[C@H](C)[C@H](CC[C@@H]3C[C@@H](O)CC(=O)O3)[C@H]21", "note": "[LOVASTATIN]", "Activity": 70}, {"smiles": "Cc1ccc(NC(=O)CCC2CCCCC2)cc1/C=C(\\C#N)c1ccc2c(c1)OCO2", "Activity": 108}, {"smiles": "CC(=O)Oc1ccc(C(=O)Nc2cc(NC(=O)COC3CCCCC3)ccc2C)cc1", "Activity": 17}, {"smiles": "Cc1ccc(NC(=O)CCC2CCCCC2)cc1NC(=O)c1cc[n+]([O-])cc1", "Activity": 7}, {"smiles": "Cc1ccc(C(=O)CCCC2CCCCC2)cc1NC(=O)c1cccnc1", "Activity": 111}, {"smiles": "Cc1ccc(NC(=O)CCC2CCCCC2)cc1NC(=O)c1ccc2c(c1)OCO2", "Activity": 111}, {"smiles": "Cc1ccc(C(=O)NCCC2CCCCC2)cc1NC(=O)c1ccc(O)cc1", "Activity": 75}, {"smiles": "Cc1ccc(NC(=O)CCC2CCCCC2)cc1-c1nc2cc(O)ccc2[nH]1", "Activity": 134}, {"smiles": "CC(=O)Oc1ccc(C(=O)Nc2cc(NC(=O)CCC3CCCCC3)ccc2C)cc1", "Activity": 82}, {"smiles": "Cc1ccc(NC(=O)CCC2CCCCC2)cc1NC(=O)c1ccc(N)cc1", "Activity": 58}, {"smiles": "O=C(CCC1CCCCC1)Nc1ccc(Br)c(NC(=O)c2ccc(O)cc2)c1", "Activity": 6}, {"smiles": "O=C(CCC1CCCCC1)Nc1ccc(F)c(NC(=O)c2ccc(O)cc2)c1", "Activity": 12}, {"smiles": "Cc1ccc(NC(=O)CCC2CCCCC2)cc1C(=O)Nc1ccc(O)cc1", "Activity": 60}, {"smiles": "O=C(CCC1CCCCC1)Nc1ccc(Cl)c(NC(=O)c2ccc(O)cc2)c1", "Activity": 8}, {"smiles": "Cc1ccc(NC(=O)CCC2CCCCC2)cc1-c1nc2ccccc2[nH]1", "Activity": 45}, {"smiles": "COC(=O)c1ccc(C(=O)Nc2cc(NC(=O)CCC3CCCCC3)ccc2C)cc1", "Activity": 3}, {"smiles": "Cc1ccc(NC(=O)CC2CCCCC2)cc1NC(=O)c1ccc(O)cc1", "Activity": 3}, {"smiles": "O=C(CCC1CCCCC1)Nc1ccc(O)c(NC(=O)c2ccc(O)cc2)c1", "Activity": -3}, {"smiles": "Cc1ccc(NC(=O)CCC2CCCCC2)cc1NC(=O)c1ccc(CO)cc1", "Activity": 44}, {"smiles": "CC(=O)Oc1ccc(C(=O)Nc2cccc(NC(=O)CCC3CCCCC3)c2)cc1", "Activity": 6}, {"smiles": "Cc1ccc(NC(=O)CCC2CCCCC2)cc1NC(=O)c1ccc([N+](=O)[O-])cc1", "Activity": 11}, {"smiles": "Cc1ccc(C(=O)CCCC2CCCCC2)cc1NC(=O)c1ccc(O)cc1", "Activity": 10}, {"smiles": "Cc1ccc(NC(=O)NCC2CCCCC2)cc1NC(=O)c1ccc(O)cc1", "Activity": 10}, {"smiles": "Cc1ccc(NC(=O)OCC2CCCCC2)cc1NC(=O)c1ccc(O)cc1", "Activity": 16}]}]}
